Source: PubChem (The Scripps Research Institute Molecular Screening Center)
mABHD4 FP: ABHD4 (mouse) inhibition, primary FP screen; 0.54% of 370,000 active; purified mABHD4, FP-Rh probe fluorescence polarization; Q8VD66; inhibition, % at 8.92 µM;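 active = inhibition exceeding the mean over every tested compound plus 3 SD, cut at about 30% in these data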
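Doses – 8.92 µM, single dose · Material – wild-type mouse ABHD4 protein · Replication – single well per compound (singlicate) · Measure – percent inhibition of probe binding, normalized to plate controls · Schedule – 45 min compound pre-incubation plus 60 min probe step, 25 °C · Detection – fluorescence polarization with parallel and perpendicular emission, 525/598 nm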
rCAG binder: molecules binding r(CAG) RNA repeats; r(CAG) RNA repeat, TO-PRO-1 dye displacement fluorescence; inhibition, % at 3 µM; 1.3% of 370,000 active;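 active = inhibition above the plate cutoff, the mean of all test compounds on that plate plus 3 SD, cut at about 35% in these data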;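 also: higher means more dye released from RNA so lower well fluorescence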
HTRA1 inh: blocks human HTRA1 serine peptidase; recombinant HTRA1, FP-rhodamine activity-based probe, fluorescence polarization; AID 504803; inhibition, % at 5.96 µM; 0.5% of 340,000 active; in the data active = inhibition above about 36%
Target sequence (Q92743 whole entry, looked up): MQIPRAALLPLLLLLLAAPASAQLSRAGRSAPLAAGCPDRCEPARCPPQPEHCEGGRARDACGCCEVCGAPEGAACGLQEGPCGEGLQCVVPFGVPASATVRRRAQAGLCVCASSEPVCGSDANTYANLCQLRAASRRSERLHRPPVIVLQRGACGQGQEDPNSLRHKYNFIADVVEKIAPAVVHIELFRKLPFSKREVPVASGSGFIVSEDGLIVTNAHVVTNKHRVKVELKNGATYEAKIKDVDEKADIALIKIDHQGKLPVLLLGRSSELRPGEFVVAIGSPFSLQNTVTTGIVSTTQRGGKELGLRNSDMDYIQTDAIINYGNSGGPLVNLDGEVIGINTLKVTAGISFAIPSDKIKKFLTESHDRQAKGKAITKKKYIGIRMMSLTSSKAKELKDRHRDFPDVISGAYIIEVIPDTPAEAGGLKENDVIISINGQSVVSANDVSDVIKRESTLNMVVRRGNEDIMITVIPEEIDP
PRMT1 inh: PRMT1 (human) inhibition, primary screen; recombinant PRMT1, activity-based probe fluorescence polarization; 1.3% of 370,000 active; inhibition, % at 2.79 µM; AID 652257; Q99873;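 active = inhibition above about 21% made by adding two undisclosed values, limit read from the data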
LEDGF integ inh: blocks HIV-1 LEDGF/p75-dependent DNA integration; TR-FRET IN-LEDGF/p75 DNA integration, Eu/Cy5; inhibition, % at 3.7 µM; 0.64% of 370,000 active;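 active = inhibition above the screen-wide mean plus 3 SD, cut at about 13% in these data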;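 also: signal is the Cy5 over europium emission ratio at 671 and 618 nm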
DAGLB inhibitor: diacylglycerol lipase beta (human) inhibition; HEK293T DAGLB membrane lysate, EnzChek fluorogenic substrate; Q8NCG7; inhibition, % at 5.17 µM; 0.059% of 340,000 active; in the data active = inhibition above about 34%
ABHD4 confirm: ABHD4 (mouse) inhibition, FP confirmation. shares compounds with mABHD4 FP. purified mABHD4, FP-Rh probe fluorescence polarization. inhibition, % at 8.92 µM. 55% of 1,800 active. AID 720658;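 active = mean inhibition across replicates above the hit cutoff set in the primary screen, cut at about 30% in these data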
Each line names hits and unclear results; the compound was inactive in the other large screens (follow-up assays come after a bar, where shown). Only some compounds are listed: those with a hit (about 3.2% of all), similar ones and a draw of the others.

COc1ccccc1-c1nc(-c2ccc(C(=O)O)cc2)no1	none
CC(C)C(=O)Nc1cccc(C(=O)Nc2ccccc2C(=O)O)c1	none
Fc1ccccc1N1CCN(c2nc(-c3cccs3)nc3ccccc23)CC1	mABHD4 FP 33 | ABHD4 confirm inactive
CC(=O)N1CCC(=NNc2nc3ccccc3s2)CC1	mABHD4 FP 33 | ABHD4 confirm inactive
NC(=O)c1c(N)[nH]c(C(=O)c2ccccc2)c1-c1ccccn1	none (no result: rCAG binder, HTRA1 inh, DAGLB inhibitor)
CCCOc1cccc(OCC(=O)Nc2nc3ccccc3[nH]2)c1	mABHD4 FP 31 | ABHD4 confirm inactive
Nc1ccc2nc(-c3cccs3)[nH]c2c1	mABHD4 FP 31 | ABHD4 confirm 30
CCCc1c(O)nc(SC2CC(=O)N(c3cc(OC)ccc3OC)C2=O)[nH]c1=O (configuration not stated)	none
CCC[C@@H](CN1CCC[C@H]1CN1C(N)=NC[C@H]1CC(C)C)N1C[C@@H](Cc2ccccc2)N(CCCC2CCCC2)C1=N	mABHD4 FP 34 | ABHD4 confirm inactive
CN(C)c1cccc(O)c1	mABHD4 FP 51 | ABHD4 confirm inactive
CC(C)CCNC(=O)c1ccc2c(SCC(=O)O)c3c(nc2c1)CCC3	mABHD4 FP 46 | ABHD4 confirm inactive
NS(=O)(=O)c1ccc(-c2ccc(C=NC3CCS(=O)(=O)C3)o2)cc1 (configuration not stated)	none
CCn1c(C(Cc2ccccc2)NC(=O)COC)nc2ccccc21 (configuration not stated)	none
Oc1ccc(NC(=S)N=Nc2c(O)[nH]c3ccc(Br)cc23)cc1	mABHD4 FP 30 | ABHD4 confirm 33
FC(F)(F)c1ccc(-c2cccc3c2C2CC3CCN2Cc2ccc3c(c2)OCO3)cc1 (configuration not stated)	none (no result: HTRA1 inh, DAGLB inhibitor)
Cc1ccc2c(c1)c1c(n2CC(O)CNC2CCCC2)CCCC1 (configuration not stated)	none
S=c1[nH]nc(-c2ccco2)n1/N=C/c1cccs1	none
Cc1cc(NC(=O)CSc2nnnn2C)n(-c2ccccc2)n1	mABHD4 FP 56 | ABHD4 confirm inactive
CCCCCCC(=O)Nc1nc(C)c(-c2csc(Nc3cc(OC)ccc3OC)n2)s1	mABHD4 FP 34 | ABHD4 confirm 49
CCCCOc1cccc(OCC(=O)Nc2nc3ccccc3[nH]2)c1	mABHD4 FP 43 | ABHD4 confirm inactive
CC(OC(=O)c1ccc(NC(=O)CC#N)cc1)C(=O)NC(=O)NC1CCCCC1 (configuration not stated)	none
Cc1oc2ccc(OC(=O)N3CCOCC3)cc2c1C(=O)OC(C)C	mABHD4 FP 59 | ABHD4 confirm 54
Oc1ccc(NC(=S)Nc2ccc(F)cc2)cc1	mABHD4 FP 33 | ABHD4 confirm inactive
O=S(=O)(Oc1ccccc1)c1cccnc1	none
Cc1ccc(N2CN=C(c3ccccc3)NC2=S)cc1	none
Cc1[nH]c(=O)c(C#N)c2c1CCCC2	none
O=C(Oc1coc(CSc2nnc(NC(=O)C3CC3)s2)cc1=O)c1ccccc1	none
O=C(c1ccco1)N1CCc2[nH]nc(-c3ccc(Cl)cc3)c2C1	none
C[C@@H](O)CC#Cc1ccc2oc(=O)c(-n3cc(-c4ccsc4)nn3)cc2c1	none
CCOC(=O)c1c(C)oc2c1c(CN1CCN(C(=O)OCC)CC1)c(O)c1ccccc12	mABHD4 FP 31 | ABHD4 confirm 39
O=C(NNC(=O)c1ccccn1)c1cccc([N+](=O)[O-])c1	mABHD4 FP 32 | ABHD4 confirm inactive
O=C(O)[C@H]1CC=C[C@H]2CCN(Cc3ccc(Cl)c(Cl)c3)C(=O)[C@@H]12	mABHD4 FP 30 | ABHD4 confirm inactive
O=C(N/N=C/c1c(O)ccc2ccccc12)c1cccnc1	mABHD4 FP 30 | ABHD4 confirm 32
CCN(CC)S(=O)(=O)c1ccc(N2CCOCC2)c(NC(=O)c2c3c(nc4ccccc24)CCC3)c1	mABHD4 FP 34 | ABHD4 confirm 30
Cc1c(C(=O)NCC2CCCO2)oc2c(Cl)cccc12 (configuration not stated)	none
COc1ccc(N2CCN(c3ccc(NC(=O)/C=C\C(=O)O)cc3)CC2)cc1	mABHD4 FP 36 | ABHD4 confirm inactive
CC(=O)Oc1cccc2c1C(=O)c1c(OC(C)=O)cc(C(=O)O)cc1C2=O	mABHD4 FP 48 | ABHD4 confirm inactive
CC1CCN(C(=O)COC(=O)c2cc3ccccc3cc2O)CC1	none
CN(C)CCNc1cccc2sc3ccc(O)cc3c(=O)c12	mABHD4 FP 31 (no result: HTRA1 inh, DAGLB inhibitor) | ABHD4 confirm inactive
Cc1cccc(NC(=O)NNC(=O)c2ccccn2)c1	mABHD4 FP 30 | ABHD4 confirm inactive
NNC(=O)c1cc(-c2ccc(N)cc2)nc2ccc(Br)cc12	mABHD4 FP 40 (no result: HTRA1 inh, DAGLB inhibitor) | ABHD4 confirm inactive
CCCCN1C(=O)/C(=C/C=C2\SCCN2C)SC1=S	mABHD4 FP 33 | ABHD4 confirm inactive
CN(C(=O)C1CC1)c1ccccc1	none
CC[C@@H]1C(c2ccccc2)=NN(c2ccccc2)[C@H]1C(=O)N1CCOC1=O	none
CCOC(=O)N1CCC(=NNc2nc3ccccc3s2)CC1	mABHD4 FP 38 | ABHD4 confirm inactive
CN(C)CCCn1c(=S)[nH]c2sc3c(c2c1=O)CCCC3	none
COc1ccccc1C1Nc2cccc3cccc(c23)N1	mABHD4 FP 55 | ABHD4 confirm 53
O=C(O)c1cc(S(=O)(=O)O)ccc1O	none
Cc1cc(C)n(-c2nnc3n2N=C(c2c[nH]c4ccccc24)CS3)n1	none
O=C(Nc1ccccc1)N(CCc1nc2ccccc2[nH]1)C1CCCC1	none
Cc1nn(-c2cccc(Cl)c2)c2c1C(c1cccnc1)C(C#N)=C(N)O2 (configuration not stated)	mABHD4 FP 31 | ABHD4 confirm inactive
CN1C(C(=O)NCc2cccc(C(F)(F)F)c2)CC2Cn3c(nc4cc5ccccc5cc43)C21 (configuration not stated)	none
O=C(O)c1ccc2c(c1)C(=O)/C(=C\c1ccco1)C2=O	mABHD4 FP 30, PRMT1 inh 34, LEDGF integ inh 79 | ABHD4 confirm inactive
O=C(CN1C(=O)C2CCCCC2C1=O)Nc1ccc(OC(F)F)c(Cl)c1 (configuration not stated)	none
O=C(CSc1nc2[nH]ncc2c(=O)[nH]1)N1CCCCC1	none
O=C(NNC(=O)c1cccnc1)NC1CCCCC1	none
CC1(C)CC(=O)C2=C(C1)NC1=C(C(=O)c3ccccc31)C2c1cc([N+](=O)[O-])ccc1O (configuration not stated)	mABHD4 FP 49 | ABHD4 confirm 66
Cc1cc(N/N=C/c2c[nH]c3ccccc23)c2ccccc2n1	none
